Measured values: ChEMBL document CHEMBL4616631, “Design, synthesis and evaluation of phthalide alkyl tertiary amine derivatives as promising acetylcholinesterase inhibitors with high potency and selectivity against Alzheimer's disease” (Bioorg Med Chem, 2020)
Calls of active or inactive are those of the source. The calls are words filed in the database; no cut-off is given here.

Key:
[1] = biological target: Amyloid-beta precursor protein (Homo sapiens) (UniProt P05067); assay: Inhibition of HFIP-pretreated self-induced amyloid beta (1 to 42) (unknown origin) aggregation at 25 uM measured after 24 hrs by ThT fluorescence assay relative to control
Sequence of Amyloid-beta precursor protein (Homo sapiens) (P05067 whole entry): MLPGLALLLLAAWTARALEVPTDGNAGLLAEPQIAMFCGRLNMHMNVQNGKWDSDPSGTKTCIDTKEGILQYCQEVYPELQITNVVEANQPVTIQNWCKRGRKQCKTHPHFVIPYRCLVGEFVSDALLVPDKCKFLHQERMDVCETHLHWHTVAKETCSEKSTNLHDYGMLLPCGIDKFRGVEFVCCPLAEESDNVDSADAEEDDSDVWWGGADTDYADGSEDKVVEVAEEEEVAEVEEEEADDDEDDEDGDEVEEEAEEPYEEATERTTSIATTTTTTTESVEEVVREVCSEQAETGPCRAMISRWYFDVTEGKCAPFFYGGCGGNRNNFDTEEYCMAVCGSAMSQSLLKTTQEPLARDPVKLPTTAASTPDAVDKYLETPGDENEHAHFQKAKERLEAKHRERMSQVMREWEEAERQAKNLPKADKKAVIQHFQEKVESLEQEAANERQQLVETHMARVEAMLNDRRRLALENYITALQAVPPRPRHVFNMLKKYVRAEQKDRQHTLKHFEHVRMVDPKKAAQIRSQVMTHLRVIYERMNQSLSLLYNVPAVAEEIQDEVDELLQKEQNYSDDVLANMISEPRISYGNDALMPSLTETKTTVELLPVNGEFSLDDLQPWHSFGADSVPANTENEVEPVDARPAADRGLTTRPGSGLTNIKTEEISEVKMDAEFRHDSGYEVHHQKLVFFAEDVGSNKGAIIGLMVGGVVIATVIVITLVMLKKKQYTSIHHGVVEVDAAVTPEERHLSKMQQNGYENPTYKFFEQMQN
How it was run: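 Aβ1-42 was pretreated in HFIP for 24 h at room temperature, dried, and dissolved in DMSO to a 200 µM stock. Aβ (25 µM) was incubated with compound (25 µM) at 37 °C for 24 h. ThT was added at 5 µM in glycine-NaOH, pH 8.5. Fluorescence ex 446/em 490 nm, background-subtracted; inhibition = (1−IFi/IFc)×100. Triplicate.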

[2] = biological target: Butyrylcholinesterase (BuChE) (Rattus norvegicus, UniProt Q9JKC1); assay: Inhibition of BuChE in rat serum at 50 uM using S-butylthiocholine iodide as substrate by Ellman's method relative to control; assay type: cell-free; settings: probe S-butylthiocholine iodide
Sequence of Butyrylcholinesterase (BuChE) (Q9JKC1 whole entry): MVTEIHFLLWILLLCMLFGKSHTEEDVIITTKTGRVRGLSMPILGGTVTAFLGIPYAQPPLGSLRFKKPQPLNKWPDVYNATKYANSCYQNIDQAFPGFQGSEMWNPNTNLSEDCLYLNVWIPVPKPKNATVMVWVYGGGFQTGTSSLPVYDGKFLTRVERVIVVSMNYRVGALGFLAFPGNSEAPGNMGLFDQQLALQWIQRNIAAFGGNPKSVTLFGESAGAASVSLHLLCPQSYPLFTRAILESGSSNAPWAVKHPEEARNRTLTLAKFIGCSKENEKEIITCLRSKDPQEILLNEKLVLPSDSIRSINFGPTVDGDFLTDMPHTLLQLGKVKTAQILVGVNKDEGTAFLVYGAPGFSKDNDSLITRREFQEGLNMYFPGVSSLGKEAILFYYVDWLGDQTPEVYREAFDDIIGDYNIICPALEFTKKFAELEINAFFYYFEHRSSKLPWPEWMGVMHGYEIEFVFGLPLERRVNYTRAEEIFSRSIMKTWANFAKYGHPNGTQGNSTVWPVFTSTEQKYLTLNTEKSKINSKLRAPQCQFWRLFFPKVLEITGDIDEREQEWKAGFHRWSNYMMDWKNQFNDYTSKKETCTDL
How it was run: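 Rat serum (25%) as BuChE source, S-butylthiocholine iodide 1 mM, DTNB 0.2%, in 0.1 mM phosphate buffer pH 7.4, 37 °C 15 min (modified Ellman); absorbance change at 405 nm. Three independent experiments, each in triplicate.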

[3] = biological target: Acetylcholinesterase (Electrophorus electricus) (UniProt O42275); assay: Inhibition of Electrophorus electricus AChE at 50 uM using […] as substrate incubated for 15 mins by Ellman's method relative to control
Sequence of Acetylcholinesterase (Electrophorus electricus) (O42275 24-633 limits assumed): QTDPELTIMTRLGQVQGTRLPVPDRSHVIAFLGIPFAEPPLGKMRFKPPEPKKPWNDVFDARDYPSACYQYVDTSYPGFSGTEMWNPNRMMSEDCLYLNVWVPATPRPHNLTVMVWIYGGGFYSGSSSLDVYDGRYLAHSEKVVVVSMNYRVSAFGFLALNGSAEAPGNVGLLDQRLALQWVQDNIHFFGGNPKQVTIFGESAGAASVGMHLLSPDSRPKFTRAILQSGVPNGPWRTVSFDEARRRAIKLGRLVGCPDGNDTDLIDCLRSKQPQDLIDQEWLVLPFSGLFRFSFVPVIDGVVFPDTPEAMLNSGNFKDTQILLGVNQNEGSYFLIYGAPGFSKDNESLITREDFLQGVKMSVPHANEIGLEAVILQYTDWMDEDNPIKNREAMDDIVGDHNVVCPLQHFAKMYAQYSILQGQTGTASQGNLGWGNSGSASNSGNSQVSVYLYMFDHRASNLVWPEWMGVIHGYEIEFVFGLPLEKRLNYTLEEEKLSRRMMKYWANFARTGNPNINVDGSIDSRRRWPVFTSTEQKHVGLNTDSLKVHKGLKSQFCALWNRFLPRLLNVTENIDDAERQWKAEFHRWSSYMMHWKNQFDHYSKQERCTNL
How it was run: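 Eel AChE (0.05 U/mL final) with acetylthiocholine iodide 1 mM and DTNB 0.2% in […] pH 8.0, 37 °C 15 min (modified Ellman); absorbance at 412 nm. Three independent experiments, each in triplicate.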

[4] = Antioxidant activity assessed as trolox equivalent of AAPH-induced radical scavenging activity at 5 uM preincubated for 15 mins followed by AAPH addition measured every min for 90 mins by ORAC-FL assay; assay type: functional
How it was run: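 ORAC-FL in 75 mM phosphate buffer, pH 7.4. Sample at 5 µM was preincubated with fluorescein (150 nM final) for 15 min at 37 °C, then AAPH was added (12 mM final). Fluorescence (ex 485/em 535 nm) was read every minute for 90 min. […] Triplicate, at least three independent assays.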

Mus musculus [5] = assay: (§1) Antialzheimer activity in scopolamine-induced Kunming mouse model of memory impairment assessed as decrease in number of electric shock at 5 mg/kg/day, ig for 7 days followed by training trial at 1 hr post dose on day 6 and subsequent scopolamine challenge at 30 mins post training trial and measured post last dose by step-down passive avoidance test; assay type: functional, organism-based
How it was run: (§2)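 Kunming mice, 18-22 g, male and female in half, 8 per group. Dosed i.g. once daily for 7 days, vehicle 0.5% CMC-Na. Day-6 training came 1 h after dosing: a 50 V, 5 s foot shock on stepping down from the platform, in a 5 min trial. Scopolamine 2.0 mg/kg i.p. followed 30 min later; control mice got none. Step-down latency and number of shocks were counted over 5 min in the test trial 24 h after training. Mean ± SEM.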

Mus musculus [6] = assay: as §1, with “increase” for “decrease”, “latency time” for “number of electric shock”; assay type: functional, organism-based; how it was run: as §2

SMILES	inhibition [1]	inhibition at 50 µM [2]	inhibition [3]	Activity [4]	Activity (Mus musculus [5])	Activity (Mus musculus [6])
CCCCC1OC(=O)c2ccccc21 (racemic) [RAC-3-N-BUTYLPHTHALIDE]	< 5%	2.67%	< 5%	0.21 µMequiv/µM	–	–
COc1cc2c(cc1OC)C(=O)C(CC1CCN(Cc3ccccc3)CC1)C2 (stereo unspecified)	–	–	–	–	inactive	inactive
